# Several values for one entry are separate records, joined by “and”; a condition that tells them apart may be missing. Equal entries are not always repeated. Where two headings read alike, the source gives them in different places.
# Experiments:
# [1] = cited from earlier work
# [2] = Phase I open-label drug interaction PK study, arm B
# [3] = Phase I open-label drug interaction PK study, arm A; conditions: for Cmax: in vivo
# [4] = human, in vivo
# [5] = Fasting lipid profile, calculated LDL-C; assay type: in vivo, healthy adult HIV-1 seronegative volunteers
# Outline: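 Healthy HIV-seronegative volunteers aged 18–60 (BMI 18–25, ≥50 kg) took pitavastatin with observed dosing on day 4. They then took EFV 600 mg (arm A, night) or DRV/ritonavir 800/100 mg (arm B, morning) on days 5–14, plus pitavastatin 2 mg on days 15–18. Fasting serum total cholesterol, triglycerides and HDL were measured enzymatically on days 0, 4, 14 and 18, and LDL-C was calculated by the Friedewald equation.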
# [6] = human, in vivo; remark: listed apart in the source
# [7] = coadministered with pitavastatin vs DRV/r alone, nonsignificant
# [8] = pitavastatin 4 mg daily with DRV/r 800/100 mg, healthy volunteers
# [9] = pitavastatin 4 mg once daily and lopinavir/r 400/100 mg twice a day, healthy volunteers
compound,measurement,setting,value
CC[C@H](C)C(=O)O[C@H]1C[C@H](O)C=C2C=C[C@H](C)[C@H](CC[C@@H](O)C[C@@H](O)CC(=O)O)[C@H]21 [pravastatin],Decrease of statin AUC by EFV,[1]; coadministered with EFV,40%
same,Increase of pravastatin AUC,[1]; coadministration with lopinavir/ritonavir,33%
same,Reduction of pravastatin exposure,[1]; combined with nelfinavir or saquinavir,about 50%
same,Increase of pravastatin AUC,[1]; in the presence of DRV/r,81%
"CC(C)CN(C[C@@H](O)[C@H](Cc1ccccc1)NC(=O)O[C@H]1CO[C@H]2OCC[C@H]21)S(=O)(=O)c1ccc(N)cc1 [DRV, darunavir]",Increase in DRV mean AUC0-τ,[2]; [7],8% and < 10%
same,Increase in DRV mean Cmax,[2]; [7],3% and < 10%
same,"DRV mean plasma concentrations, alone vs coadministered","[2]; with pitavastatin, Fig. 3B",remained similar
"O=C1Nc2ccc(Cl)cc2[C@@](C#CC2CC2)(C(F)(F)F)O1 [EFV, efavirenz]","EFV AUC0-τ, geometric mean","[3]; EFV 600 mg with pitavastatin 2 mg, day 18, N=14",44.4 µg·h/mL
same,"EFV Tmax, median (IQR)","[3]; EFV only, day 14, N=14",2.0 (0.9 to 3.0) h
same,Cmax,[3]; human,3720 ng/mL
same,Cmax,"[3]; human, 600 mg",4150 ng/mL
same,AUC,"[3]; human, plasma, oral, 600 mg",49500 ng·h/mL
same,Tmax,"[3]; human, plasma, oral, EFV Tmax, median (IQR), EFV with pitavastatin, day 18, N=14",1.5 h
same,EFV AUC0-τ geometric mean ratio (90% CI),[4],0.90 (0.75 to 1.06)
same,"EFV mean plasma concentrations, alone vs coadministered",[4],remained similar throughout the entire 24-hour PK period
"O=C(O)C[C@H](O)C[C@H](O)/C=C/c1c(C2CC2)nc2ccccc2c1-c1ccc(F)cc1 [Pitavastatin, pitavastatin]","Pitavastatin mean plasma concentrations, alone vs coadministered","[2]; with DRV/r, 24-hour PK period, Fig. 3A",similar
same,Increase in pitavastatin AUC,[1]; combined with ritonavir-boosted atazanavir,31%
same,Safety of concomitant administration,[1]; lopinavir/ritonavir in combination with pitavastatin,safe and well tolerated
same,Change in pitavastatin Cmax,[1]; [8],minimal or no change
same,Reduction in pitavastatin AUC0-τ,[1]; [8],26%
same,Change of pitavastatin Cmax,[1]; [9],unaffected
same,Reduction of pitavastatin AUC,[1]; [9],~ 20%
same,"Pitavastatin Tmax, median (IQR)",[4],2.0 (0.9 to 3.0) h
same,Change in mean LDL,"[5]; day 0-4, pitavastatin only, arms A and B",decreased
same,Change in mean LDL,"[5]; day 14 to day 18, pitavastatin and either EFV or DRV/r",decreased
O=C1C[C@H](O)C[C@@H](/C=C/c2c(C3CC3)nc3ccccc3c2-c2ccc(F)cc2)O1 [pitavastatin lactone],Pitavastatin lactone median Tmax,[6],2.0 h
